UBC13 inh: human UBC13 polyubiquitination inhibition; actives 0.47% (n = 330,000); AID 485273; UBC13 polyubiquitin chain formation, TR-FRET; inhibition, % at 20 µM; in the data active = inhibition above about 45%, passing the limit was not always enough
SENP8 block-1: SENP8 (human) protease inhibition. actives 0.64% (n = 360,000). recombinant SENP8, Nedd8 substrate fluorescence. inhibition, % at 20 µM. AID 602440; in the data active = inhibition mostly above about 40%, no sharp cut-off; inactive = mostly below about 27%
Target sequence (Q96LD8 whole entry, looked up): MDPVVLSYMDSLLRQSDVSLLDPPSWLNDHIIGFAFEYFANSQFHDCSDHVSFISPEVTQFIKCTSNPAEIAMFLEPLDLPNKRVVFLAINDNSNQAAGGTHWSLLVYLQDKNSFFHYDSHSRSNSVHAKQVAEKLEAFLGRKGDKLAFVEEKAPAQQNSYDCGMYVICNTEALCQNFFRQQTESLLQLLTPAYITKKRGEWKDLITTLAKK
SENP8 block-2: blocks the human protease SENP8; Q96LD8; purified SENP8, Z-RLRGG-aminoluciferin cleavage, luminescence; inhibition, % at 10 µM; actives 1.2% (n = 330,000); in the data active = inhibition above about 50%
SENP6 inh: SENP6 protease inhibition. Recombinant SENP6 catalytic domain, aminoluciferin luminescence. AID 2599. inhibition, % at 10 µM. Q9GZR1. actives 1.8% (n = 330,000);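 active = inhibition above about 50% at the single tested dose, limit read from the data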;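 also: plate controls were DMSO wells with enzyme for no effect and DMSO wells lacking enzyme for full effect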
Apaf1 inhib: blocks human Apaf-1 apoptosome activity; actives 0.71% (n = 330,000); inhibition, % at 20 µM; O14727; reconstituted apoptosome caspase-3 activity, DEVD-Rh110 fluorescence; active = inhibition of at least 40% at 20 µM;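 also: plate controls were DMSO wells for no effect and DEVD-CHO caspase inhibitor wells for full effect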
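System: Apoptosome proteins | Medium: Hepes pH 7.5 with detergent and BSA | Also added: Cytochrome c trigger plus (Z-DEVD)2-Rh110 caspase-3 substrate | Incubation: 30 min compound preincubation, 50 min activation, room temperature | Detection: Rhodamine 110 fluorescence at Ex 480/Em 540 nm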
SENP7 block: inhibitors of human SENP7 protease; Q9BQF6; recombinant SENP7, Z-RLRGG-aminoluciferin luminescence, 40 min; inhibition, % at 5 µM; actives 1.5% (n = 330,000);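 active = inhibition above about 50% at the single test dose, limit read from the data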;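 also: plate controls were DMSO with enzyme for no effect and no enzyme buffer wells for full effect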
SENP8 conf: human SENP8 inhibition, confirmed; shares compounds with SENP7 block; Recombinant SENP8, Z-RLRGG-aminoluciferin luminescence, 60 min; inhibition, % at 12.5 µM; actives 40% (n = 6,200); AID 488912;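 active = mean inhibition across replicates above about 50%, limit read from the data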
SENP6 conf: human SENP6 inhibition, confirmed; inhibition, % at 12.5 µM; actives 58% (n = 6,200); recombinant SENP6, Z-RLRGG-aminoluciferin luminescence; shares compounds with SENP7 block; AID 488915
SENP7 conf: human SENP7 inhibition, confirmed. recombinant SENP7, Z-RLRGG-aminoluciferin luminescence, 40 min. inhibition, % at 12.5 µM. AID 488917. shares compounds with SENP7 block. actives 69% (n = 6,200)
Casp3 select: selectivity test for SENP inhibitors: human caspase-3 inhibition; shares compounds with SENP7 block; purified caspase-3, Z-DEVD-aminoluciferin luminescence, 60 min; inhibition, % at 12.5 µM; actives 60% (n = 6,200);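 active = mean inhibition above about 50%, limit read from the data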;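 also: plate controls were enzyme with DMSO for no effect and wells without caspase-3 for full effect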
Target sequence (P42574 28-227 limits assumed): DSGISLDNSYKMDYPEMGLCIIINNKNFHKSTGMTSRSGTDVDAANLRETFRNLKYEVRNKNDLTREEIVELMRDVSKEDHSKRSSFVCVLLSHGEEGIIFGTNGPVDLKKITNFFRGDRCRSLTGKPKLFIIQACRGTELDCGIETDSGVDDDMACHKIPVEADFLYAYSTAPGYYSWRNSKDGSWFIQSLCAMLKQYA
SENP luc ctr: luminescence interference (SENP counter-screen) | shares compounds with SENP7 block | Pre-incubated SENP8/Z-RLRGG-aminoluciferin, luciferase luminescence interference | inhibition, % at 12.5 µM | actives 39% (n = 6,200);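 active = mean inhibition above about 50% when retested at one dose, limit read from the data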;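 also: plate controls were DMSO wells with completed reaction for no effect and substrate without enzyme for full effect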
Numbers without * were called inactive; / = no result shown. Sampled rows, rich in hits. Any-hit rate of the full collection: about 3.1%.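 The calls were made as follows, unless noted: active = mean inhibition above about 50% in the one-dose retest (limit read from the data); inactive = the rest.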

SMILES	UBC13 inh	SENP8 block-1	SENP8 block-2	SENP6 inh	Apaf1 inhib	SENP7 block	SENP8 conf	SENP6 conf	SENP7 conf	Casp3 select	SENP luc ctr
O=C(Nc1ccc(Cl)cc1)c1ccc(Br)cc1F	-5	14	44	51*	4	50	20	40	40	40	8
O=C1CC(c2ccccc2)Oc2cc(O)cc(O)c21 (stereo not drawn)	-3	2	36	26	18	17	/	/	/	/	/
COc1ccc(-c2noc(CN(C)C(=O)CCCN3C(=O)[C@H]4CC=CC[C@H]4C3=O)n2)cc1	/	14	/	/	/	/	/	/	/	/	/
O=C(O)c1ccc(N/N=C/C(Br)=C/c2ccccc2)cc1	2	-42	96*	101*	-16	83*	99*	100*	103*	85*	96*
CCOc1ccccc1NC(=O)Nc1ccc2c(c1)OCO2	6	-1	72*	86*	10	85*	4	81*	97*	79*	79*
NS(=O)(=O)c1ccc2nc(NC(=O)c3ccc(Br)o3)sc2c1	-8	-306	4	1	0	-15	/	/	/	/	/
O=C(N/N=C/c1ccc(O)c([N+](=O)[O-])c1)c1ccncc1	-48	31	20	57*	-11	49	38	26	66*	79*	15
COc1ccccc1NC(=O)COC(=O)c1c(C)nn(-c2ccccc2)c1C	25	5	95*	93*	-2	97*	96*	96*	101*	95*	75*
CN(C)c1ccc(Nc2nc(-c3cccnc3)cs2)cc1	0	24	87*	88*	11	89*	43	78*	96*	92*	32
CCCc1cc(-c2ccc3c(c2)COc2c4ccccc4nn2-3)on1	13	-196	89*	93*	-3	91*	25	36	38	64*	12
O=C(/C=C/c1ccc2c(c1)OCCCO2)c1ccccc1O	0	22	81*	88*	13	84*	91*	93*	92*	57*	26
COc1ccc(-c2nn(-c3ccccc3)cc2/C=N/O)cc1OC	12	-6	1	6	4	-2	/	/	/	/	/
Clc1ccc(N2O[C@H]3C=C[C@@H]2C3)nc1	/	-77	/	/	/	/	/	/	/	/	/
Fc1cccc(Cc2c(-c3cccc(Cl)c3)nc3c(Cl)cc(C(F)(F)F)cn23)c1	/	-102	/	/	/	/	/	/	/	/	/
Cc1cc(C(=O)Nc2cccc(C(=O)O)c2)c(C)o1	12	13	68*	90*	-9	84*	-8	81*	98*	49	88*
O=C1C(Cl)=C(N2CCCCCC2)C(=O)N1c1ccc(Cl)cc1	-6	23	-12	10	19	-2	/	/	/	/	/
COc1ccc(NC(=O)c2cccc(S(=O)(=O)N3CCOCC3)c2)cc1	-4	14	-8	-8	-4	-7	/	/	/	/	/
N#C/C(=C(/O)C(Cl)(Cl)Cl)c1nc2ccccc2[nH]1	-18	29	87*	96*	-7	75*	90*	90*	100*	91*	55*
Cc1ccc(Nc2nc3nonc3[nH]c2=O)cc1	-14	10	60*	36	0	60*	75*	66*	84*	74*	71*
O=C(NCc1cccc(Cl)c1)C1Cc2c(-c3ccccc3Oc3ccccc3)ccnc2O1 (stereo not drawn)	/	14	/	/	/	/	/	/	/	/	/
CCn1nc(C(=O)Nc2ccc(S(=O)(=O)Nc3nccs3)cc2)c2ccccc2c1=O	-8	13	11	-4	4	7	/	/	/	/	/
